Legend:
Type in all cases: functional
Mus musculus [1] = assay: Effective dose to produce anticonvulsant activity using maximal electroshock assay (MES) evaluated in mice after oral administration
Method in brief: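 Mice given oral doses as a suspension in 5% acacia/water. Corneal electroshock (40 mA, 0.1 s, ac). Retest at the time of peak effect with at least four doses, 12 mice per dose. ED50 is for prevention of tonic-extensor convulsions, by Litchfield–Wilcoxon with 95% confidence limits.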

Mus musculus [2] = assay: Effective dose to produce anticonvulsant activity using horizontal screen test (HS) evaluated in mice after oral administration
Method in brief: (§1)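 Fasted male CF1 mice (20–25 g), oral suspension in 5% acacia/water. Each mouse placed on a screen, rod rotated 180°, and return to the top within 1 min scored. Peak time found at 0.5–4 h. Retest at that time with at least four doses, 12 mice per dose. ED50 by Litchfield–Wilcoxon with 95% confidence limits.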

Mus musculus [3] = assay: Time to peak anticonvulsant effect (TPE) evaluated in mice after oral administration
Method in brief: (§2)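 Three groups of mice given a range of oral doses in 5% acacia/water. Challenged by corneal MES (40 mA, 0.1 s, ac) at 0.5, 1, 2, 3 and 4 h posttreatment. Time of peak protection against seizures recorded.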

Mus musculus [4] = assay: Anticonvulsant activity using hexobarbital-induced (100 mg/kg dose was administered intraperitoneally) sleeping time assay evaluated in mice
Method in brief: (§3)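 Groups of 10 fasted mice dosed orally with test compound in 5% acacia/water; at the previously determined time of peak effect, hexobarbital given ip, solubilized with stoichiometric NaOH. Duration of loss of righting reflex monitored. Mean ± SEM for 10 animals, compared against vehicle controls.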

Mus musculus [5] = assay: Effective dpse to produce anticonvulsant activity using horizontal screen test (HS) evaluated in mice after oral administration; method in brief: as §1
Mus musculus [6] = assay: Time to peak anticonvulsant effect (TPE) was determined in mice after oral administration; method in brief: as §2
Mus musculus [7] = assay: Anticonvulsant activity using hexobarbital-induced (100 mg/kg dose was administered intraperitoneally) sleeping time assay evaluated in mice after oral administration; method in brief: as §3
Mus musculus [8] = assay: Anticonvulsant activity using hexobarbital-induced (100 mg/kg dose was administered intraperitoneally)sleeping time assay evaluated in mice; method in brief: as §3

CC(O)(Cn1ccnc1)c1ccc2c(c1)Cc1ccccc1-2 (centres undefined)
ED50 (Mus musculus [1]): 10 mg/kg

Cl.c1ccc(-c2ccccc2OCCCCn2ccnc2)cc1
ED50 (Mus musculus [1]): 29.8 mg/kg
ED50 (Mus musculus [2]): > 200 mg/kg
TPE (Mus musculus [3]): 0.5 h
Hexobarb ST (Mus musculus [4]): 124.3 min

Cl.c1ccc(-c2cccc(OCCn3ccnc3)c2)cc1
ED50 (Mus musculus [1]): 20.5 mg/kg
ED50 (Mus musculus [2]): > 200 mg/kg
TPE (Mus musculus [3]): 4 h
Hexobarb ST (Mus musculus [4]): 334 min

O=C1NC(=O)C(c2ccccc2)(c2ccccc2)N1 [PHENYTOIN]
ED50 (Mus musculus [1]): 9.4 mg/kg
TPE (Mus musculus [3]): 1 h
ED50 (Mus musculus [5]): 210 mg/kg

O=C(Cn1ccnc1)c1ccc2ccccc2c1 [NAFIMIDONE]
ED50 (Mus musculus [1]): 56 mg/kg

c1ccc(OCCn2ccnc2)cc1
ED50 (Mus musculus [1]): 130 mg/kg
ED50 (Mus musculus [2]): > 280 mg/kg
TPE (Mus musculus [3]): 4 h
Hexobarb ST (Mus musculus [4]): 434.2 min

Cl.c1ccc(-c2ccccc2OCCCn2ccnc2)cc1
ED50 (Mus musculus [1]): 21.3 mg/kg
ED50 (Mus musculus [2]): > 280 mg/kg
TPE (Mus musculus [3]): 1 h
Hexobarb ST (Mus musculus [4]): 126.7 min

Cl.c1ccc(-c2ccccc2OCCn2ccnc2)cc1
TPE (Mus musculus [6]): 1 h
Hexobarb ST (Mus musculus [7]): 252.1 min
ED50 (Mus musculus [1]): 15.5 mg/kg
ED50 (Mus musculus [2]): 320 mg/kg

Cl.c1ccc(-c2ccc(OCCn3ccnc3)cc2)cc1
ED50 (Mus musculus [1]): 44 mg/kg
ED50 (Mus musculus [2]): > 400 mg/kg
TPE (Mus musculus [3]): 2 h
Hexobarb ST (Mus musculus [8]): 697.5 min
